Holding throughout (set-up): scale not given: the % may be the effect or the level left
The species named for assay [1] is Rattus norvegicus. Briefly: Reduction in sterol level in CFE rat […] in serum at 0.1% of diet treated through diet for 6 days relative to control. The class given is functional. A digest of the protocol:
(§1)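 Compound dissolved in methanol-chloroform (1:3 v/v), mixed into ground rat chow at 0.1, 0.05 or 0.025% (w/w), and solvent evaporated; controls received solvent-treated chow. Rats fed ad libitum with water for 6 days, then killed fed and bled. Serum sterols and triglycerides measured by autoanalyzer. Values given as percent of control, mean ± SE; significance by Student's t test.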

The species entered for assay [2] is Rattus norvegicus. Briefly: Reduction in sterol level in CFE rat […] in serum at 0.05% of diet treated through diet for 6 days relative to control. Type of assay: functional. The method, boiled down: as §1
The species entered for assay [3] is Rattus norvegicus. Briefly: Reduction in triglyceride level in CFE rat […] in serum at 0.05% of diet treated through diet for 6 days relative to control. The class given is functional. A digest of the protocol:
as §1

Assay [4] is filed under the species Rattus norvegicus. Nature of the assay: Reduction in sterol level in CFE rat […] at 0.025% of diet treated through diet for 6 days relative to control. The class given is functional, Serum. A digest of the protocol:
as §1

The species entered for assay [5] is Rattus norvegicus. Nature of the assay: Reduction in triglyceride level in CFE rat […] in serum at 0.1% of diet treated through diet for 6 days relative to control. The class given is functional. The method, boiled down:
as §1

The species entered for assay [6] is Rattus norvegicus. Briefly: Reduction in triglyceride level in CFE rat […] at 0.025% of diet treated through diet for 6 days relative to control. Type of assay: functional, Serum. The method, boiled down:
as §1

Structures are written as SMILES.

Consider `CCCCCCCCCCCC(Cl)CCOc1ccc(C(=O)O)cc1` (configuration not stated), for which the Activity in assay [1] was determined as 60%; in assay [2], 69%; in assay [3], 53%; in assay [4], 72%; in assay [5], 47%; in assay [6], 59%.

Regarding `CCCCCCCCCC/C=C/CCCOc1ccc(C(=O)O)cc1`, the Activity was determined as 79% in assay [1]; 92% in assay [2]; 76% in assay [3]; 92% in assay [4]; 92% in assay [5]; 72% in assay [6].

As for `COCCCCCCCCCCCOc1ccc(C(=O)OC)cc1`, the Activity was 104% in assay [1]; 96% in assay [2]; 69% in assay [3]; 93% in assay [4]; 36% in assay [5]; 77% in assay [6].

On to `CCCCCCCCCCCC(=O)CCOc1ccc(C(=O)OC)cc1`, for which the Activity in assay [1] is on record as 81%; in assay [2], 93%; in assay [3], 61%; in assay [4], 100%; in assay [5], 61%; in assay [6], 78%.

Regarding `C=CCCCCCCCC/C=C/CCCOc1ccc(C(=O)O)cc1`, the Activity in assay [1] is listed as 74%; in assay [2], 87%; in assay [3], 96%; in assay [4], 92%; in assay [5], 83%; in assay [6] it was 83%.

As for `CCCCCCCCCCCCC(CCC)Oc1ccc(C(=O)O)cc1` (configuration not stated), the Activity in assay [1] worked out at 74%; in assay [2], 76%; in assay [3], 62%; in assay [4] it was 78%; in assay [5], 53%; in assay [6] it was 70%.

On to `CCCCCCCCCCCCCCCCOc1c(I)cc(C(=O)O)cc1I`, for which the Activity in assay [1] was 93%; in assay [2], 85%; in assay [3], 86%; in assay [4], 94%; in assay [5], 105%; in assay [6], 96%.

For `CCSCCCCCCCCCCCOc1ccc(C(=O)O)cc1`, the Activity in assay [1] came out at 76%; in assay [2], 70%; in assay [3], 56%; in assay [4], 74%; in assay [5], 48%; in assay [6], 60%.

Turning to `CCS(=O)(=O)CCCCCCCCCCCCCCCCOc1ccc(C(=O)O)cc1`, the Activity is given as 89% in assay [1]; 83% in assay [2]; 61% in assay [3]; 90% in assay [4]; 60% in assay [5]; 70% in assay [6].

Turning to `COC(=O)c1ccc(OCCCCCCCCCCCCCCCO)cc1`, the Activity in assay [1] amounted to 93%; in assay [2], 98%; in assay [3], 104%; in assay [4], 96%; in assay [5], 89%; in assay [6], 98%.

With `CCCCCCCCCCCCC/C=C\COc1ccc(C(=O)O)cc1`, the Activity in assay [1] stood at 90%; in assay [2] it was 87%; in assay [3], 79%; in assay [4] it was 95%; in assay [5], 60%; in assay [6], 88%.

Regarding `CCCCCCCCCCCC(CCOc1ccc(C(=O)O)cc1)SCc1ccccc1` (configuration not stated), the Activity in assay [1] was determined as 92%; in assay [2], 100%; in assay [3], 79%; in assay [4] it was 109%; in assay [5], 69%; in assay [6] it was 92%.

`CCCCCCCCCCCCCC#CCOc1ccc(C(=O)OC)cc1`: the Activity in assay [1] came to 89%; in assay [2] it was 83%; in assay [3], 66%; in assay [4] it was 89%; in assay [5], 57%; in assay [6], 78%.

`O=C(O)c1ccc(OC23CC4CC(CC(C4)C2)C3)cc1`: the Activity in assay [1] is recorded as 88%; in assay [2], 87%; in assay [3] it was 89%; in assay [4], 90%; in assay [5], 85%; in assay [6], 85%.

Turning to `CCCSCCCCCCCCCCCOc1ccc(C(=O)O)cc1`, the Activity in assay [1] is listed as 86%; in assay [2], 94%; in assay [3], 43%; in assay [4] it was 96%; in assay [5], 42%; in assay [6], 61%.

On to `CCCCCCCCCCCCCCC(C)(CC)Oc1ccc(C(=O)O)cc1` (configuration not stated), for which the Activity in assay [1] amounted to 102%; in assay [4], 100%; in assay [5], 94%; in assay [6] it was 94%.

For `CCCCCCCCCCCC(CCOc1ccc(C(=O)O)cc1)N=[N+]=[N-]` (configuration not stated), the Activity in assay [1] came to 76%; in assay [2] it was 89%; in assay [3], 60%; in assay [4], 105%; in assay [5], 55%; in assay [6], 98%.

With `O=C(O)c1ccc(OCCCCCCCCCCCCCCCS)cc1`, the Activity in assay [1] is given as 82%; in assay [2], 81%; in assay [3], 42%; in assay [4], 100%; in assay [5], 40%; in assay [6], 56%.

As for `COC(=O)c1ccc(OCC2(C34CC5CC(CC(C5)C3)C4)SCCS2)cc1`, the Activity is on record as 93% in assay [1]; 89% in assay [2]; 83% in assay [3]; 94% in assay [4]; 112% in assay [5]; 94% in assay [6].

In the case of `CCCCCCCCCCCC(CCOc1ccc(C(=O)O)cc1)SCC` (configuration not stated), the Activity in assay [1] was 83%; in assay [2], 93%; in assay [3] it was 74%; in assay [4], 95%; in assay [5], 44%; in assay [6], 68%.

`CCCCNCCCCCCCCCCCOc1ccc(C(=O)OC)cc1.Cl`: the Activity was found to be 89% in assay [1]; 96% in assay [2]; 71% in assay [3]; 100% in assay [4]; 66% in assay [5]; 87% in assay [6].

As for `CCCCCCCCCCCCCCCC(C)(C)Oc1ccc(C(=O)O)cc1`, the Activity is 96% in assay [1]; 112% in assay [2]; 111% in assay [3]; 101% in assay [4]; 100% in assay [5]; 103% in assay [6].

As for `CCSCCCCCCCCCCCOc1ccc(C(=O)OC)cc1`, the Activity in assay [1] is listed as 100%; in assay [2], 100%; in assay [3] it was 74%; in assay [4], 110%; in assay [5], 65%; in assay [6], 71%.

`CCCCCCCCCCC/C(CCOc1ccc(C(=O)OC)cc1)=N/O`: the Activity in assay [1] was determined as 64%; in assay [2], 67%; in assay [3] it was 43%; in assay [4] it was 74%; in assay [5], 32%; in assay [6], 53%.

Regarding `O=C(O)c1ccc(OC(=O)C2C3CC4CC(C3)CC2C4)cc1` (configuration not stated), the Activity in assay [1] came out at 92%; in assay [2], 99%; in assay [3], 101%; in assay [4] it was 93%; in assay [5], 113%; in assay [6] it was 90%.

For the compound `CCSCCCCCCCCCCCCCCCCOc1ccc(C(=O)O)cc1`, the Activity in assay [1] stood at 90%; in assay [2], 88%; in assay [3] it was 48%; in assay [4], 89%; in assay [5], 45%; in assay [6], 59%.

As for `COC(=O)c1ccc(OCCCCCCCCCCCO)cc1`, the Activity in assay [1] stood at 92%; in assay [2], 94%; in assay [3], 86%; in assay [4] it was 94%; in assay [5], 72%; in assay [6], 140%.

As to `CCCCCCCC/C=C/CCCCCCCCOc1ccc(C(=O)OC)cc1`, the Activity in assay [1] worked out at 104%; in assay [2] it was 102%; in assay [3], 86%; in assay [4], 102%; in assay [5], 46%; in assay [6] it was 73%.

Turning to `CCCCCCCCCCCCC/C=C\COc1ccc(C(=O)OC)cc1`, the Activity in assay [1] stood at 82%; in assay [2], 83%; in assay [3] it was 83%; in assay [4] it was 89%; in assay [5], 89%; in assay [6], 96%.

For the compound `CCCCCCCCCCCC(Cl)CCOc1ccc(C(=O)OC)cc1` (configuration not stated), the Activity in assay [1] is on record as 84%; in assay [2], 87%; in assay [3], 53%; in assay [4], 100%; in assay [5], 45%; in assay [6] it was 80%.

Turning to `CCCCCCCCCCCC(O)C(O)CCCOc1ccc(C(=O)O)cc1` (configuration not stated), the Activity in assay [1] amounted to 83%; in assay [2], 86%; in assay [3] it was 60%; in assay [5] it was 55%.

For the origin of these results see ChEMBL document CHEMBL3272177, “Hypolipidemic alkoxybenzoic acids” (1976).
